Experimental data reported in ChEMBL document CHEMBL1156631 (J Med Chem, 2008).

What follows are compounds tested against T1, Cannabinoid receptor 1 (Homo sapiens, UniProt P21554) (assay: Agonist activity at human CB1 receptor expressed in Sf9 cells by GTP-europium binding assay).
Summary of the method: (§1)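 Membranes were from Sf9 insect cells cotransfected with CB1 or CB2 plus Gαi3 (Bmax 1.7 pmol/mL). Compound (0.01 nM–10 µM, 1% DMSO final) was added to buffer with Hepes, BSA, 10 mM MgCl2, 150 mM NaCl, 5 µM GDP, 10 nM GTP-europium, saponin and membranes (CB1 4.5 µg/well, CB2 14 µg/well). 100% efficacy was set by 3 µM reference agonist.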

T1 sequence (P21554 whole entry): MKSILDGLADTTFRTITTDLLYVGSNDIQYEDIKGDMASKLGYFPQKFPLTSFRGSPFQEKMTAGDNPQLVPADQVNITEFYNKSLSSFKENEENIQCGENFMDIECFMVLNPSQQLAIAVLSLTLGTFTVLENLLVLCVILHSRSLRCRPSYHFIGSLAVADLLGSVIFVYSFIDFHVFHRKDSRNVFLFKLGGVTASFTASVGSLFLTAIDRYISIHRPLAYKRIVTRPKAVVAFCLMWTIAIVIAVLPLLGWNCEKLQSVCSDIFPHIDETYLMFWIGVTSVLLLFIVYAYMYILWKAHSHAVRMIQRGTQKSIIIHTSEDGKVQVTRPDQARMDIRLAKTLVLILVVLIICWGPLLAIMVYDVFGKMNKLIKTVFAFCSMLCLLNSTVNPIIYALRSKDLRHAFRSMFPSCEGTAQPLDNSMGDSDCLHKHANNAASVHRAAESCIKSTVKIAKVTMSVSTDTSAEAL

Row | SMILES | EC50 [nM]
1 | CCn1c2ccccc2c2cc(NC(=O)CCc3nc(-c4ccc(F)cc4Cl)no3)ccc21 | 1200
2 | CCn1c2ccccc2c2cc(NC(=O)CCc3nc(-c4ccncc4C#N)no3)ccc21 | > 10000
3 | CCn1c2ccccc2c2cc(NC(=O)CCc3noc(-c4ccccc4F)n3)ccc21 | > 10000
4 | CCn1c2ccccc2c2cc(NC(=O)CCn3nnc(-c4ccccc4F)n3)ccc21 | > 10000
5 | CC(C)(C)c1ncc(OCCCc2nc(-c3ccc(F)cc3Cl)no2)cn1 | 610
6 | N#Cc1cc(NCCCc2nc(-c3ccc(F)cc3Cl)no2)cnc1OCC(F)(F)F | 1300
7 | CCn1c2ccccc2c2cc(NC(=O)CCc3nc(-c4ccc(F)cc4C#N)no3)ccc21 | 709

Each compound was assayed against T2, Cannabinoid receptor 2 (Homo sapiens, UniProt P34972) (assay: Agonist activity at human recombinant CB2 receptor expressed in Sf9 cells by GTP-europium binding assay).
T2 sequence (P34972 whole entry): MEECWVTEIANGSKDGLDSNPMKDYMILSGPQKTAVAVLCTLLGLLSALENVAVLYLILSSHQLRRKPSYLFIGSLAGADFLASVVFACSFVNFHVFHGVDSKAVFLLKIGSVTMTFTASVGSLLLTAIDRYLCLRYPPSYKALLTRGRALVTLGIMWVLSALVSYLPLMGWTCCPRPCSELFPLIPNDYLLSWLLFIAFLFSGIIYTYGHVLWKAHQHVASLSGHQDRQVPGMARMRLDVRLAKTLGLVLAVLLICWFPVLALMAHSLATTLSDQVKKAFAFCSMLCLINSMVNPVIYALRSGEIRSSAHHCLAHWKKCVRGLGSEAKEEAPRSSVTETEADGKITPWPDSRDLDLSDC
Summary of the method: as §1

Row | SMILES | EC50 [nM]
8 | CCn1c2ccccc2c2cc(NC(=O)CCc3nc(-c4ccc(F)cc4Cl)no3)ccc21 | 1.8
9 | CCn1c2ccccc2c2cc(NC(=O)CCc3nc(-c4ccncc4C#N)no3)ccc21 | 3.8
10 | CCn1c2ccccc2c2cc(NC(=O)CCc3noc(-c4ccccc4F)n3)ccc21 | 190
11 | CCn1c2ccccc2c2cc(NC(=O)CCn3nnc(-c4ccccc4F)n3)ccc21 | 200
12 | CC(C)(C)c1ncc(OCCCc2nc(-c3ccc(F)cc3Cl)no2)cn1 | 4.9
13 | N#Cc1cc(NCCCc2nc(-c3ccc(F)cc3Cl)no2)cnc1OCC(F)(F)F | 31
14 | CCn1c2ccccc2c2cc(NC(=O)CCc3nc(-c4ccc(F)cc4C#N)no3)ccc21 | 0.85

The compounds below were run against T1, Cannabinoid receptor 1 (assay: Agonist activity at human recombinant CB1 receptor expressed in Sf9 cells by GTP-europium binding assay relative to CP-55940).
Summary of the method: as §1, with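 “µg/well). Incubation was 45 min at room temperature, then filtration and washing, with fluorescence read at 615 nm.” for “µg/well).”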

Row | SMILES | Emax [%]
15 | CCn1c2ccccc2c2cc(NC(=O)CCc3nc(-c4ccc(F)cc4Cl)no3)ccc21 | 65
16 | CC(C)(C)c1ncc(OCCCc2nc(-c3ccc(F)cc3Cl)no2)cn1 | 99
17 | N#Cc1cc(NCCCc2nc(-c3ccc(F)cc3Cl)no2)cnc1OCC(F)(F)F | 24
18 | CCn1c2ccccc2c2cc(NC(=O)CCc3nc(-c4ccc(F)cc4C#N)no3)ccc21 | 39

The compounds below were run against T2, Cannabinoid receptor 2 (assay: Agonist activity at human recombinant CB2 receptor expressed in Sf9 cells by GTP-europium binding assay relative to CP-55940).
Summary of the method: as §1, with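 “µg/well). Incubation was 45 min at room temperature, then filtration and washing, with fluorescence read at 615 nm.” for “µg/well).”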

Row | SMILES | Emax [%]
19 | CCn1c2ccccc2c2cc(NC(=O)CCc3nc(-c4ccc(F)cc4Cl)no3)ccc21 | 98
20 | CCn1c2ccccc2c2cc(NC(=O)CCc3nc(-c4ccncc4C#N)no3)ccc21 | 110
21 | CCn1c2ccccc2c2cc(NC(=O)CCc3noc(-c4ccccc4F)n3)ccc21 | 76
22 | CCn1c2ccccc2c2cc(NC(=O)CCn3nnc(-c4ccccc4F)n3)ccc21 | 93
23 | CC(C)(C)c1ncc(OCCCc2nc(-c3ccc(F)cc3Cl)no2)cn1 | 110
24 | N#Cc1cc(NCCCc2nc(-c3ccc(F)cc3Cl)no2)cnc1OCC(F)(F)F | 110
25 | CCn1c2ccccc2c2cc(NC(=O)CCc3nc(-c4ccc(F)cc4C#N)no3)ccc21 | 120

What follows are compounds tested against T1, Cannabinoid receptor 1 (assay: Agonist activity at human recombinant CB1 receptor expressed in CHO-K1 cells assessed as inhibition of forskolin-stimulated intracellular cAMP level).
Assay type: functional, cell-based
Summary of the method: (§2)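 CHO-K1 cells stably expressing human or rat CB1 or CB2 were used. Compounds were diluted from DMSO into HBSS/HEPES/BSA buffer containing 60 µM forskolin, then combined with 5000 cells/well plus Alexa647 anti-cAMP antibody, 1 h at room temperature. A biotinylated-cAMP detection mix was added for another 1 h.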

Row | SMILES | EC50 [nM]
26 | CCn1c2ccccc2c2cc(NC(=O)CCc3nc(-c4ccc(F)cc4Cl)no3)ccc21 | > 1000
27 | CCn1c2ccccc2c2cc(NC(=O)CCc3nc(-c4ccncc4C#N)no3)ccc21 | > 1000
28 | CCn1c2ccccc2c2cc(NC(=O)CCn3nnc(-c4ccccc4F)n3)ccc21 | > 1000
29 | CC(C)(C)c1ncc(OCCCc2nc(-c3ccc(F)cc3Cl)no2)cn1 | 1500
30 | N#Cc1cc(NCCCc2nc(-c3ccc(F)cc3Cl)no2)cnc1OCC(F)(F)F | > 1000
31 | CCn1c2ccccc2c2cc(NC(=O)CCc3nc(-c4ccc(F)cc4C#N)no3)ccc21 | > 1000

What follows are compounds tested against T2, Cannabinoid receptor 2 (assay: Agonist activity at human recombinant CB2 receptor expressed in CHO-K1 cells assessed as inhibition of forskolin-stimulated intracellular cAMP level).
Assay type: functional, cell-based
Summary of the method: as §2

Row | SMILES | EC50 [nM]
32 | CCn1c2ccccc2c2cc(NC(=O)CCc3nc(-c4ccc(F)cc4Cl)no3)ccc21 | 0.6
33 | CCn1c2ccccc2c2cc(NC(=O)CCc3nc(-c4ccncc4C#N)no3)ccc21 | > 2.6
34 | CCn1c2ccccc2c2cc(NC(=O)CCn3nnc(-c4ccccc4F)n3)ccc21 | 690
35 | CC(C)(C)c1ncc(OCCCc2nc(-c3ccc(F)cc3Cl)no2)cn1 | 24
36 | N#Cc1cc(NCCCc2nc(-c3ccc(F)cc3Cl)no2)cnc1OCC(F)(F)F | 360
37 | CCn1c2ccccc2c2cc(NC(=O)CCc3nc(-c4ccc(F)cc4C#N)no3)ccc21 | 0.33

What follows are compounds tested against T1, Cannabinoid receptor 1 (assay: Agonist activity at human recombinant CB1 receptor expressed in CHO-K1 cells assessed as inhibition of forskolin-stimulated intracellular cAMP level relative to CP-55940).
Assay type: functional, cell-based
Summary of the method: as §2, with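 “h. Emission at 665 nm gave concentration-response curves and EC50; Emax is expressed as a percentage of the reference agonist maximum.” for “h.”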

Row | SMILES | Emax [%]
38 | CCn1c2ccccc2c2cc(NC(=O)CCc3nc(-c4ccc(F)cc4Cl)no3)ccc21 | 20
39 | CC(C)(C)c1ncc(OCCCc2nc(-c3ccc(F)cc3Cl)no2)cn1 | 63
40 | CCn1c2ccccc2c2cc(NC(=O)CCc3nc(-c4ccc(F)cc4C#N)no3)ccc21 | 12

These compounds were tested against T2, Cannabinoid receptor 2 (assay: Agonist activity at human recombinant CB2 receptor expressed in CHO-K1 cells assessed as inhibition of forskolin-stimulated intracellular cAMP level relative to CP-55940).
Assay type: functional, cell-based
Summary of the method: as §2, with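 “h. Emission at 665 nm gave concentration-response curves and EC50; Emax is expressed as a percentage of the reference agonist maximum.” for “h.”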

Row | SMILES | Emax [%]
41 | CCn1c2ccccc2c2cc(NC(=O)CCc3nc(-c4ccc(F)cc4Cl)no3)ccc21 | 100
42 | CCn1c2ccccc2c2cc(NC(=O)CCc3nc(-c4ccncc4C#N)no3)ccc21 | 100
43 | CCn1c2ccccc2c2cc(NC(=O)CCn3nnc(-c4ccccc4F)n3)ccc21 | 88
44 | CC(C)(C)c1ncc(OCCCc2nc(-c3ccc(F)cc3Cl)no2)cn1 | 91
45 | N#Cc1cc(NCCCc2nc(-c3ccc(F)cc3Cl)no2)cnc1OCC(F)(F)F | 87
46 | CCn1c2ccccc2c2cc(NC(=O)CCc3nc(-c4ccc(F)cc4C#N)no3)ccc21 | 110

The compounds below were run against Cannabinoid receptor 1 (Rattus norvegicus, UniProt P20272) (assay: Agonist activity at rat recombinant CB1 receptor expressed in CHO-K1 cells assessed as inhibition of forskolin-stimulated intracellular cAMP level).
Cannabinoid receptor 1 (Rattus norvegicus, UniProt P20272), sequence (P20272 whole entry): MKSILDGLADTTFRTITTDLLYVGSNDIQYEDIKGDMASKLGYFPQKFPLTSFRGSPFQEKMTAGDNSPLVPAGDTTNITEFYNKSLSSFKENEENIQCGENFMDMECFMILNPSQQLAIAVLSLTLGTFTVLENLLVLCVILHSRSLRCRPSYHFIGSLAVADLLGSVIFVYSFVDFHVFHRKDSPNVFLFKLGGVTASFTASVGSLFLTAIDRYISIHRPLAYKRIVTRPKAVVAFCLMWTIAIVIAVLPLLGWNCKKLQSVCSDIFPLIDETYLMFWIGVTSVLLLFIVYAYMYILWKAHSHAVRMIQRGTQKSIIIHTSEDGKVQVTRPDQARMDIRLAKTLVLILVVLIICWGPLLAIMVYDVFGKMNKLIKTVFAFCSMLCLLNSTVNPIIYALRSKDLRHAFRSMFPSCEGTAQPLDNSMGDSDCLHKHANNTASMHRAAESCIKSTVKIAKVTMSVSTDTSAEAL
Assay type: functional, cell-based
Summary of the method: as §2

Row | SMILES | EC50 [nM]
47 | CCn1c2ccccc2c2cc(NC(=O)CCc3nc(-c4ccc(F)cc4Cl)no3)ccc21 | 330
48 | CCn1c2ccccc2c2cc(NC(=O)CCc3nc(-c4ccncc4C#N)no3)ccc21 | > 1000
49 | CCn1c2ccccc2c2cc(NC(=O)CCn3nnc(-c4ccccc4F)n3)ccc21 | > 1000
50 | CC(C)(C)c1ncc(OCCCc2nc(-c3ccc(F)cc3Cl)no2)cn1 | 540
51 | N#Cc1cc(NCCCc2nc(-c3ccc(F)cc3Cl)no2)cnc1OCC(F)(F)F | > 1000
52 | CCn1c2ccccc2c2cc(NC(=O)CCc3nc(-c4ccc(F)cc4C#N)no3)ccc21 | 240

What follows are compounds tested against T3, Cannabinoid receptor 2 (Rattus norvegicus, UniProt Q9QZN9) (assay: Agonist activity at rat recombinant CB2 receptor expressed in CHO-K1 cells assessed as inhibition of forskolin-stimulated intracellular cAMP level).
T3 sequence (Q9QZN9 whole entry): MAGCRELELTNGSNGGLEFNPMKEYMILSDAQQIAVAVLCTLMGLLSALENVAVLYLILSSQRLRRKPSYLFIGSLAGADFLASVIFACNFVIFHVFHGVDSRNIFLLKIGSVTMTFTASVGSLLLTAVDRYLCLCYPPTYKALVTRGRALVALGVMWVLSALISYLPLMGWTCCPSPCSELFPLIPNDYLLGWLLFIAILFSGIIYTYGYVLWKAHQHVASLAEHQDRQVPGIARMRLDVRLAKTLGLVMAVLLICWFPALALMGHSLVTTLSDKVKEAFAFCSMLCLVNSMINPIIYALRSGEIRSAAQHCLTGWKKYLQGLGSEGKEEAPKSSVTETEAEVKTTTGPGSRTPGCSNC
Assay type: functional, cell-based
Summary of the method: as §2, with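 “h. Emission at 665 nm gave concentration-response curves and EC50; Emax is expressed as a percentage of the reference agonist maximum.” for “h.”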

Row | SMILES | EC50 [nM]
53 | CCn1c2ccccc2c2cc(NC(=O)CCc3nc(-c4ccc(F)cc4Cl)no3)ccc21 | 0.4
54 | CCn1c2ccccc2c2cc(NC(=O)CCc3nc(-c4ccncc4C#N)no3)ccc21 | 1.3
55 | CCn1c2ccccc2c2cc(NC(=O)CCn3nnc(-c4ccccc4F)n3)ccc21 | 97
56 | CC(C)(C)c1ncc(OCCCc2nc(-c3ccc(F)cc3Cl)no2)cn1 | 16
57 | N#Cc1cc(NCCCc2nc(-c3ccc(F)cc3Cl)no2)cnc1OCC(F)(F)F | 130
58 | CCn1c2ccccc2c2cc(NC(=O)CCc3nc(-c4ccc(F)cc4C#N)no3)ccc21 | 0.13

Each compound was assayed against Cannabinoid receptor 1 (Rattus norvegicus) (UniProt P20272) (assay: Agonist activity at rat recombinant CB1 receptor expressed in CHO-K1 cells assessed as inhibition of forskolin-stimulated intracellular cAMP level relative to CP-55940).
Cannabinoid receptor 1 (Rattus norvegicus), sequence (P20272 whole entry): as the sequence (P20272 whole entry) above
Assay type: functional, cell-based
Summary of the method: as §2, with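 “h. Emission at 665 nm gave concentration-response curves and EC50; Emax is expressed as a percentage of the reference agonist maximum.” for “h.”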

Row | SMILES | Emax [%]
59 | CCn1c2ccccc2c2cc(NC(=O)CCc3nc(-c4ccc(F)cc4Cl)no3)ccc21 | 79
60 | CC(C)(C)c1ncc(OCCCc2nc(-c3ccc(F)cc3Cl)no2)cn1 | 86
61 | CCn1c2ccccc2c2cc(NC(=O)CCc3nc(-c4ccc(F)cc4C#N)no3)ccc21 | 84

These compounds were tested against T4, Cannabinoid receptor 2 (Rattus norvegicus) (UniProt Q9QZN9) (assay: Agonist activity at rat recombinant CB2 receptor expressed in CHO-K1 cells assessed as inhibition of forskolin-stimulated intracellular cAMP level relative to CP-55940).
T4 sequence (whole entry): T3 sequence (Q9QZN9 whole entry)
Assay type: functional, cell-based
Summary of the method: as §2, with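 “h. Emission at 665 nm gave concentration-response curves and EC50; Emax is expressed as a percentage of the reference agonist maximum.” for “h.”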

Row | SMILES | Emax [%]
62 | CCn1c2ccccc2c2cc(NC(=O)CCc3nc(-c4ccc(F)cc4Cl)no3)ccc21 | 98
63 | CCn1c2ccccc2c2cc(NC(=O)CCc3nc(-c4ccncc4C#N)no3)ccc21 | 110
64 | CCn1c2ccccc2c2cc(NC(=O)CCn3nnc(-c4ccccc4F)n3)ccc21 | 90
65 | CC(C)(C)c1ncc(OCCCc2nc(-c3ccc(F)cc3Cl)no2)cn1 | 100
66 | N#Cc1cc(NCCCc2nc(-c3ccc(F)cc3Cl)no2)cnc1OCC(F)(F)F | 85
67 | CCn1c2ccccc2c2cc(NC(=O)CCc3nc(-c4ccc(F)cc4C#N)no3)ccc21 | 130
